# SKN-1 block: suppressors of acrylamide-induced Pgst-4::GFP reporter in worms, primary screen, SKN-1 inhibitor project, whole organism, uHTS, GFP/RFP fluorescence ratio, strain VP596 | AID 624304, 2012 | C. elegans VP596 Pgst-4::GFP/RFP ratio, 24 h | inhibition, % at 21.8 µM | 360,000 tested, 0.49% active;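 active = interference check ratio from 0.5 to 1.5 plus GFP to RFP signal ratio inhibition reaching or exceeding a fixed threshold, cut at about 30% in these data, passing the limit was not always enough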
# T cell HTS: modulators of CD8 T cell-vesicle binding, primary screen, mouse 2C CD8+ T cells, flow cytometry; 2C CD8+ T cell-vesicle binding; stronger effect = lower value; response (vesicle binding), % at 7 µM; 330,000 tested, 0.068% active;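 active = response, share of CD8 T cells binding vesicles, and their 90th percentile fluorescence all below set limits, cut at about 80% in these data, passing the limit was not always enough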;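 note: values below 100% mean blocked vesicle binding to the CD8+ T cells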
#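 Benchmarks: naked versus QL9-loaded vesicles / Assay system: purified 2C TCR transgenic mouse naive CD8+ T cells / Technique: high-throughput flow cytometry with anti-B7-1 and anti-CD8 staining / Timing: Cell–vesicle co-incubation 1.5 h at 37 °C, staining 20 min on ice / Read-out: percent CD8+ FL2 mean versus row control / Probe or stimulus: QL9-loaded Drosophila micro-vesicles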
# GRK2 inh: compounds blocking aptamer binding on GRK2 – biochemical, human GRK2, bead flow cytometry, HTS, primary screen; Beta-adrenergic receptor kinase 1 (Homo sapiens), P25098; FAM-aptamer displacement from GRK2; 330,000 tested, 0.59% active; AID 488847, 2010; inhibition of aptamer binding, % at 10 µM;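 active = inhibition of aptamer binding above 40%, roughly 3 SD of noise, on plates passing a quality check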;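 note: median bead fluorescence of bound FAM aptamer so fluorescent compounds give negative values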
# Rin1 Abl inh: inhibitors of Rin1-Abl protein binding, primary screen, biochemical, TR-FRET; Tyrosine-protein kinase ABL1 (Homo sapiens) + Ras and Rab interactor 1 (Homo sapiens), …; inhibition, % at 7.35 µM; 360,000 tested, 0.4% active; in the data active = inhibition above about 5%, passing the limit was not always enough
# Myeloid diff 2: induction of myeloid progenitor differentiation, primary screen, cell-based, flow cytometry, MLPCN library; ER-HoxA9 myeloid progenitors, lysozyme-GFP differentiation; calls only at 10 µM; AID 624256, 2012; 360,000 tested, 1% active;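 active = normalized GFP-positive differentiation at or above the plate's own cutoff, the solvent-only control mean plus 3 SD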;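 note: cells exposed to compound for four days before flow analysis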
# Rce1 inh: yeast Rce1p protease inhibitors, primary screen, biochemical, fluorescence, cell-free homogeneous. yeast membranes, quenched prenylated peptide cleavage fluorescence. CAAX prenyl protease 2 (Saccharomyces cerevisiae (strain ATCC 204508 / S288c)), Q03530. 290,000 tested, 0.27% active. calls only;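 active = fall in fluorescence gain of 50% or more versus controls, with final raw signal at or below 3038400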;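 note: plate controls were neutral control wells for no effect and wells lacking membranes for full effect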
# * = called active by the depositor; i = inactive; · = no result shown; + = active, no number. The list is not random: actives were taken first. Their share in the collection is about 2.6%.
SMILES,SKN-1 block,T cell HTS,GRK2 inh,Rin1 Abl inh,Myeloid diff 2,Rce1 inh
O=C(O)C1CC=CCC1C(=O)NCc1ccc2c(c1)OCO2 (centres undefined),33,699,1,-3,+,·
Cc1ccc(C(=O)Nc2nnc(CC(=O)N/N=C/c3ccc(O)c(O)c3)s2)cc1,-3,246,62*,3,i,i
COCCOCC(=O)Nc1ccc(S(=O)(=O)Nc2cc(C)nc(C)n2)cc1,14,248,0,1,+,i
Cc1cc(C)c(NC(=O)C2=COCCO2)c(C)c1,3,i,0,2,i,i
N#Cc1c(SCC(=O)Nc2nncs2)sc2c(O)cc(=O)[nH]c12,-11,207,41*,2,i,·
COC(=O)c1ccc(COC(=O)C(NC(=O)Cc2ccccc2)C(C)C)cc1 (centres undefined),5,·,·,4,i,·
COc1ccc(-c2cnc3c(NC(C)=O)cc(-c4ccsc4)cn23)cc1OC,-14,·,·,-3,+,·
COc1ccc(NC(=O)CSc2nnc(C3CCCCC3)o2)c(OC)c1,2,265,0,0,+,i
COc1ccc(N2CCN(Cc3nc(N)nc(Nc4ccccc4OC)n3)CC2)cc1,13,293,0,-2,i,i
CCCCc1ccc(-c2csc(/C(C#N)=C\c3ccco3)n2)cc1,30,222,0,1,+,i
Cn1c(=O)n(C)c2cc(/C=C(/C#N)C(=O)NCc3ccco3)ccc21,97*,304,2,-4,i,i
Cc1ccc(NC(=O)CCC(=O)Nc2nnc(C3CCCCC3)s2)cc1,-7,424,0,4,+,i
COc1cccc(C(C)(O)c2nc(-c3ccc(OC)nc3)cs2)c1 (centres undefined),31,·,·,-4,i,·
CSc1nnc(-c2sc(-c3ccccc3)nc2C)n1C,13,502,3,0,i,+
C/C(=N\Nc1nc(C)cc(C)n1)c1ccc(N2CCOCC2)cc1,-13,544,2,-1,i,i
COC(=O)[C@]1(CC(C)C)N[C@H](c2ccc(-c3cccc(Cl)c3)cc2)[C@@H]2C(=O)N(C)C(=O)[C@@H]21,15,0,0,3,i,i
COc1ccccc1N(C(=O)CNC(=O)c1ccco1)C(C(=O)NC1CCCC1)c1ccco1 (centres undefined),3,394,0,2,i,i
O=C(/C=C\Nc1ccccn1)c1ccccc1,61*,353,0,-2,i,i
CSc1ccccc1OCc1cc(C(=O)NC(C)Cn2cncn2)no1 (centres undefined),17,268,0,-1,i,i
CC(=O)NN1C(=O)/C(=C\c2ccc(O)cc2)SC1=S,5,322,79*,-3,i,i
CC[n+]1c(/C=C/Nc2ccccc2)oc2ccccc21,3,312,0,-7,+,i
CN(c1ccccc1)S(=O)(=O)c1cccc(C(=O)Nc2ccc(N3CCOCC3)cc2)c1,9,·,·,-1,i,·
CCN(CC)c1nc(N)c2c(N)nc(OC)cc2c1C#N,4,411,2,-4,i,+
CCOc1ccc(NC(=O)Nc2nc3ccc(S(C)(=O)=O)cc3s2)cc1,-2,302,3,0,i,i
CCOc1ccc(CN(C(=O)c2cc3ccccc3oc2=O)C2CCS(=O)(=O)C2)cc1 (centres undefined),2,323,1,-1,i,i
CSc1ccc(/C=C/C(=O)OCC(=O)NC(C)C)cc1,6,191,1,2,i,+
CCNCCC(CCC(C)C)c1ccc2c(c1)OCO2 (centres undefined),8,652,0,1,i,i
